Measurements from ChEMBL document CHEMBL4428060 (J Med Chem, 2016).

Columns and labels:
D(3) dopamine receptor [1] = molecular target: T1, D(3) dopamine receptor (Homo sapiens, UniProt P35462); assay: Agonist activity at human dopamine D3 receptor expressed in CHO cells assessed as stimulation of mitogenesis incubated for 16 hrs in presence of [3H]thymidine by scintillation spectrometric analysis; assay type: cell-based; parameters: concentration or dose not given beside the values
Homo sapiens [2] = species: Homo sapiens; assay: Selectivity ratio of Ki for human dopamine D2L receptor to Ki for human dopamine D3 receptor expressed in HEK293 cell membranes; assay type: cell-based
How it was run: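 Competition binding on membranes from HEK293 cells stably expressing human D2LR or D3R; 10 μg protein per tube in EBSS with 0.2 mM sodium metabisulfite, [3H]N-methylspiperone 0.4 nM final, 1 h at room temperature, GF/B filtration, scintillation counting.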

[3] = molecular target: T2, 5-hydroxytryptamine receptor 1A (Homo sapiens) (UniProt P08908); assay: (§1) Agonist activity at 5-HT1A receptor (unknown origin) by [35S]GTPgammaS binding assay; assay type: functional; parameters: concentration or dose not given beside the values
T2 sequence (whole entry): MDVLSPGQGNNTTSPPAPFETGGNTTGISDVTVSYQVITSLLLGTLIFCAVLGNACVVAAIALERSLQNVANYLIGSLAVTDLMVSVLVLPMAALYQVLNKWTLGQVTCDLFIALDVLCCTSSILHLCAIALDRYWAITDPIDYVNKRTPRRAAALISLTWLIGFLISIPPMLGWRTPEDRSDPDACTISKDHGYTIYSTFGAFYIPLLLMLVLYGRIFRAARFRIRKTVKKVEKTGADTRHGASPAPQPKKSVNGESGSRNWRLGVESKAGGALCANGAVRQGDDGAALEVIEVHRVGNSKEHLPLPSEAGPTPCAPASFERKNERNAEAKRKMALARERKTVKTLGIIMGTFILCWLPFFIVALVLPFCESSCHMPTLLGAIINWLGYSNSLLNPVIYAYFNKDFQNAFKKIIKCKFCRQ

D(4) dopamine receptor = molecular target: T3, D(4) dopamine receptor (Homo sapiens, UniProt P21917); assay: Displacement of [3H]N-methylspiperone from human dopamine D4.4 receptor expressed in HEK293 cell membranes incubated for 1 hr by liquid scintillation counting analysis
T3 sequence (P21917 whole entry): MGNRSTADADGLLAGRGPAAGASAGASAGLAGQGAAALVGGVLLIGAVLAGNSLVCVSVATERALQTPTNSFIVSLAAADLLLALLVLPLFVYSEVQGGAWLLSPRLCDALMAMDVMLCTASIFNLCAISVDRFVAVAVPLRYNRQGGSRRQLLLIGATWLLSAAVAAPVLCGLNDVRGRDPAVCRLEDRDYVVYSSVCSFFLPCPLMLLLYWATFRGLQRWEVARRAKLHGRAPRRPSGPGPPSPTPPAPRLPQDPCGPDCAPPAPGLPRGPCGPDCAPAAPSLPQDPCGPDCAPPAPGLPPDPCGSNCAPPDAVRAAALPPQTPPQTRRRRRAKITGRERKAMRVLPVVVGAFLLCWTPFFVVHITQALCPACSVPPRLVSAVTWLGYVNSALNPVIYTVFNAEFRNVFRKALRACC
How it was run: (§2)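 Membranes from HEK293 cells stably expressing human D2LR, D3R or D4.4R, 10 μg protein (D2LR, D3R) or 20 μg (D4.4R) per tube, in EBSS pH 7.4 with 0.2 mM sodium metabisulfite. [3H]N-methylspiperone 0.4 nM final. 13 half-log dilutions, 100 μM–100 pM or 10 μM–10 pM final. 10 μM butaclamol defined nonspecific binding. Triplicates, 1 h at room temperature, GF/B filtration. Ki by Cheng-Prusoff from IC50, at least three independent experiments.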

Homo sapiens [4] = species: Homo sapiens; assay: Selectivity ratio of Ki for human dopamine D4.4 receptor to Ki for human dopamine D2L receptor expressed in HEK293 cell membranes; assay type: cell-based
[5] = molecular target: T4, 5-hydroxytryptamine receptor 2C (Homo sapiens, UniProt P28335); assay: Displacement of [125I]DOI from 5-HT2C receptor (unknown origin)
T4 sequence (P28335 whole entry): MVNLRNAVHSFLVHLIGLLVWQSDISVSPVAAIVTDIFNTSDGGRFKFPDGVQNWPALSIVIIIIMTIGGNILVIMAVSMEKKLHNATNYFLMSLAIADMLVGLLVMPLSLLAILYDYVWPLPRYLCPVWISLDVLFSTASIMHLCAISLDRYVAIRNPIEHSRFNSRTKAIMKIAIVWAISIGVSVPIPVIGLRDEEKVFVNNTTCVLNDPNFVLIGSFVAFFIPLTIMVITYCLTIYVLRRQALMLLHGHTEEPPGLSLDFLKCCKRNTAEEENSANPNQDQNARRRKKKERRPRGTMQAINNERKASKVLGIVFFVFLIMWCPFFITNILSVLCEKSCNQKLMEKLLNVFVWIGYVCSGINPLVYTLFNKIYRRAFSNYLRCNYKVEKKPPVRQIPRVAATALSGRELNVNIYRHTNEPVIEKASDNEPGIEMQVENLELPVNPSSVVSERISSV

[6] = molecular target: T5, 5-hydroxytryptamine receptor 1A (Homo sapiens, UniProt P08908); assay: Displacement of [3H]-8-OH-DPAT from 5-HT1A receptor (unknown origin)
T5 sequence (P08908 whole entry): T2 sequence (whole entry)

D(2) dopamine receptor = D(2) dopamine receptor (Homo sapiens, UniProt P14416); assay: Displacement of [3H]N-methylspiperone from human dopamine D2L receptor expressed in HEK293 cell membranes incubated for 1 hr by liquid scintillation counting analysis; how it was run: as §2
[7] = molecular target: 5-hydroxytryptamine receptor 2A (Homo sapiens, UniProt P28223); assay: Displacement of [125I]DOI from 5-HT2A receptor (unknown origin)
D(3) dopamine receptor [8] = molecular target: T1, D(3) dopamine receptor; assay: Antagonist activity at human dopamine D3 receptor expressed in CHO cells assessed as inhibition of quinpirole-stimulated mitogenesis incubated for 16 hrs in presence of [3H]thymidine by scintillation spectrometric analysis; assay type: cell-based
[9] = molecular target: T5, 5-hydroxytryptamine receptor 1A; assay: as §1; assay type: functional
Homo sapiens [10] = species: Homo sapiens; assay: Selectivity ratio of Ki for human dopamine D4.4 receptor to Ki for human dopamine D3 receptor expressed in HEK293 cell membranes; assay type: cell-based
D(3) dopamine receptor [11] = molecular target: T1, D(3) dopamine receptor; assay: Displacement of [3H]N-methylspiperone from human dopamine D3 receptor expressed in HEK293 cell membranes incubated for 1 hr by liquid scintillation counting analysis; how it was run: as §2

T1 sequence (P35462 whole entry): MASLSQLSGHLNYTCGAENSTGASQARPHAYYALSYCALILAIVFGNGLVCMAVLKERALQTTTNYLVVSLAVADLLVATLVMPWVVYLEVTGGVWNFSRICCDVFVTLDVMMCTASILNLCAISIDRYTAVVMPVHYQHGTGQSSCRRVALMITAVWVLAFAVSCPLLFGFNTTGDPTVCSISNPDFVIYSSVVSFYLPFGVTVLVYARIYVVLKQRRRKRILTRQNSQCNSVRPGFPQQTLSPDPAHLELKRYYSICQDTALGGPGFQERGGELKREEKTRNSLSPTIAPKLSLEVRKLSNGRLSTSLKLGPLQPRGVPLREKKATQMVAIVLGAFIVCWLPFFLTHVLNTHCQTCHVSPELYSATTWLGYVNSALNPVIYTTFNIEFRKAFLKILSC
Chain of D(2) dopamine receptor (P14416 whole entry): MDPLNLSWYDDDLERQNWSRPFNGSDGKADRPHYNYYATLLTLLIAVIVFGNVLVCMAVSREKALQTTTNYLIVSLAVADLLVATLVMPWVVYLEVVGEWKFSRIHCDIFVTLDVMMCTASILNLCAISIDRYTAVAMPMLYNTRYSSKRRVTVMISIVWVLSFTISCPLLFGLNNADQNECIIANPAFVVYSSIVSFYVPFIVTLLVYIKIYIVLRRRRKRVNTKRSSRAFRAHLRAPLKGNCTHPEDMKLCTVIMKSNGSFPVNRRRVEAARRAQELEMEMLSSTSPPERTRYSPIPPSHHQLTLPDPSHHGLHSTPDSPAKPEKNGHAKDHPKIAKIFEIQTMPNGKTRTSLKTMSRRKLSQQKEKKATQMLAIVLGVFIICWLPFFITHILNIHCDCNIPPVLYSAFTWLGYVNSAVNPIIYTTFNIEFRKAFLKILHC
Chain of 5-hydroxytryptamine receptor 2A (P28223 whole entry): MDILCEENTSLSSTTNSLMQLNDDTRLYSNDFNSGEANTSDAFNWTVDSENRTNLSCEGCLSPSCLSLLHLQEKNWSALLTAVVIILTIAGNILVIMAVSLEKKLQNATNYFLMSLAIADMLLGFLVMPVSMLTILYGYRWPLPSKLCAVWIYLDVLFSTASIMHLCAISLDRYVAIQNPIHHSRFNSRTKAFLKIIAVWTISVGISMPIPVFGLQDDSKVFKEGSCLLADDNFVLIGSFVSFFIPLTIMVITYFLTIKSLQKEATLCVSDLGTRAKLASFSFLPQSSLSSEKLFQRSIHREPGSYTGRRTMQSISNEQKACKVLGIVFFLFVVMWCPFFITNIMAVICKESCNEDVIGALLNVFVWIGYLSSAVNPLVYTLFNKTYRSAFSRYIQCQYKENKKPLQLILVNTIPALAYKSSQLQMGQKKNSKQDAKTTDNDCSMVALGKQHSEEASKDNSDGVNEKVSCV

CCc1cccc(N2CCN(CC(O)CCNC(=O)c3cc4ccccc4o3)CC2)c1Cl (stereo not given)
Activity (D(3) dopamine receptor [1]): 22.3%
Ratio Ki (Homo sapiens [2]): 166
Activity [3]: 101%

CCc1cccc(N2CCN(CCCCNC(=O)c3nc(C)c[nH]3)CC2)c1Cl
Ratio Ki (Homo sapiens [2]): 20

CCc1c[nH]c(C(=O)NCCCCN2CCN(c3cccc(CC)c3Cl)CC2)n1
Ratio Ki (Homo sapiens [2]): 11

CCc1cccc(N2CCN(CC(O)CCNC(=O)c3cn4ccccc4n3)CC2)c1Cl (stereo not given)
Ratio Ki (Homo sapiens [2]): 46
Ki (D(4) dopamine receptor): > 10000 nM

CCc1cccc(N2CCNCC2)c1Cl
Activity (D(3) dopamine receptor [1]): 64.7%
EC50 (D(3) dopamine receptor [1]): 17.9 nM
Ratio Ki (Homo sapiens [4]): 2.3
Ki [5]: 5.4 nM
Ki [6]: 70.3 nM
Ki (D(2) dopamine receptor): 139 nM
Ratio Ki (Homo sapiens [2]): 4.5
Ki [7]: 7 nM
IC50 (D(3) dopamine receptor [8]): > 10000 nM
Activity [3]: 90.1%
EC50 [9]: 77 nM
Ratio Ki (Homo sapiens [10]): 10
Ki (D(4) dopamine receptor): 316 nM
Ki (D(3) dopamine receptor [11]): 31.1 nM

CCc1cccc(N2CCN(CCC(O)CNC(=O)c3cc4ccccc4[nH]3)CC2)c1Cl (stereo not given)
Ratio Ki (Homo sapiens [2]): 34

CCCCN1CCN(c2cccc(CC)c2Cl)CC1
Activity (D(3) dopamine receptor [1]): 29.1%
EC50 (D(3) dopamine receptor [1]): 590 nM
Ratio Ki (Homo sapiens [4]): 22
Ki [5]: 222 nM
Ki [6]: 37 nM
Ki (D(2) dopamine receptor): 2.93 nM
Ratio Ki (Homo sapiens [2]): 8.1
Ki [7]: 53 nM
IC50 (D(3) dopamine receptor [8]): 63 nM
Activity [3]: 90.8%
EC50 [9]: 48 nM
Ratio Ki (Homo sapiens [10]): 179
Ki (D(4) dopamine receptor): 65.1 nM
Ki (D(3) dopamine receptor [11]): 0.363 nM

CCc1cccc(N2CCN(CCCCNC(=O)c3cc4ccccc4o3)CC2)c1Cl
Activity (D(3) dopamine receptor [1]): 31.2%
Ratio Ki (Homo sapiens [2]): 41
Activity [3]: 99.4%

CCc1cccc(N2CCN(CC(O)CCNC(=O)c3nc(C)c[nH]3)CC2)c1Cl (stereo not given)
Ratio Ki (Homo sapiens [2]): 13

CCc1cc(Cl)c(OC)c(N2CCN(CCCCNC(=O)c3cc4ccccc4[nH]3)CC2)c1
Activity (D(3) dopamine receptor [1]): 5.8%
Ratio Ki (Homo sapiens [2]): 82

CCc1cccc(N2CCN(CCCCNC(=O)c3cc4ccccc4[nH]3)CC2)c1Cl
Activity (D(3) dopamine receptor [1]): 42.3%
Ratio Ki (Homo sapiens [2]): 39
Activity [3]: 94.3%
